In ChEMBL document CHEMBL1135694, “Optimization of alkylidene hydrazide based human glucagon receptor antagonists. Discovery of the highly potent and orally available 3-cyano-4-hydroxybenzoic acid [1-(2,3,5,6-tetramethylbenzyl)-1H-indol-4-ylmethylene]hydrazide” (J Med Chem, 2002):
pIC50, pKi: −log10 of the molar value.

Assays:
[1] = Turnover in rat liver microsomes; type: ADME, Microsome
Outline: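 Rat liver microsomes (0.331 mg/mL protein) with 10 µM compound, 1 mM UDP-GA and 1 mM NADPH in KH2PO4 buffer, pH 7.4, at 37 °C. Sampled at 0-30 min (n = 3), stopped with MeCN. Rate was taken from parent disappearance by LC-MS.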

[2] = species on record: Rattus norvegicus; assay: Inhibitory activity against glucogon-stimulated glucose production from isolated primary rat hepatocytes; type: functional; details: hepatocyte
Outline: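 Hepatocytes came from fed male Sprague-Dawley rats by two-step perfusion and were glycogen-loaded with 15 mM glucose and 10 nM insulin for 24 h. Cells were then given compound (0-1000 nM) plus 0.5 nM glucagon for 70 min in HEPES/bicarbonate buffer with 0.1% HSA, pH 7.4, 37 °C. Released glucose and glycogen were measured. Ki came from Schild analysis; mean ± SEM of four hepatocyte preparations.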

[3] = tmax after peroral administration (2 mg/kg) in dog was determined; range 30-45; type: ADME, organism-based, Canis lupus familiaris; details: in vivo, po
Outline: (§1)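 Four purpose-bred male beagle dogs, 11-19 kg, 15-18 months old. Dosed 0.5 mg/kg intravenously, or 2.0 mg/kg perorally by gavage using the same dosing solution as the iv dose. Blood was sampled at set times from predose to 4 h postdose and assayed by LC-MS-MS. PK parameters were derived by noncompartmental analysis; half-lives are given as harmonic means.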

[4] = Oral bioavailability in dog; type: ADME, organism-based, Canis lupus familiaris; details: in vivo; outline: as §1
[5] = biological target: Glucagon receptor (Rattus norvegicus, UniProt P30082); assay: (§2) In vitro binding affinity towards rat glucagon receptor
[6] = biological target: Glucagon receptor (Homo sapiens, UniProt P47871); assay: In vitro binding affinity for recombinant human glucagon receptor (hGGR) in BHK cells; type: cell-based
Outline: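 Membranes (4 µg) from BHK cells expressing the cloned human glucagon receptor. Compounds were diluted in DMSO, and a glucagon standard curve was run. IC50 given as mean ± SD, n = 3.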

[7] = biological target: Glucagon receptor (Rattus norvegicus) (UniProt P30082); assay: as §2
[8] = Half life period after intravenous administration (0.5 mg/kg) in dog was determined; type: ADME, organism-based, Canis lupus familiaris; details: in vivo; outline: as §1
[9] = tmax in dog was determined; range 30-45; details: in vivo

Sequence of Glucagon receptor (Rattus norvegicus, UniProt P30082) (P30082 whole entry): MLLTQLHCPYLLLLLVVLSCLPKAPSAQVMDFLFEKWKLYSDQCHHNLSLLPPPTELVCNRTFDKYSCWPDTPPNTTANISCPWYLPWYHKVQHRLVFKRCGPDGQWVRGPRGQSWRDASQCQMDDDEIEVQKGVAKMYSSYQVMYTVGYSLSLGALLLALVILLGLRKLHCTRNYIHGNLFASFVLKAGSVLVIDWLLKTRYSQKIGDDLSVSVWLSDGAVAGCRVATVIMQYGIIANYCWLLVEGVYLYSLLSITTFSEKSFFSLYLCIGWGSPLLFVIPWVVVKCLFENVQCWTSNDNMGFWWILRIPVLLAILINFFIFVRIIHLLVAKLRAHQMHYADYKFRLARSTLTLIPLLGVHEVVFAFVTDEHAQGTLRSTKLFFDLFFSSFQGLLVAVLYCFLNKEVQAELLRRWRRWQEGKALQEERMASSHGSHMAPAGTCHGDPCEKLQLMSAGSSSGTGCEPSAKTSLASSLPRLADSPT
Sequence of Glucagon receptor (Rattus norvegicus) (P30082 whole entry): as above
Sequence of Glucagon receptor (Homo sapiens, UniProt P47871) (P47871 whole entry): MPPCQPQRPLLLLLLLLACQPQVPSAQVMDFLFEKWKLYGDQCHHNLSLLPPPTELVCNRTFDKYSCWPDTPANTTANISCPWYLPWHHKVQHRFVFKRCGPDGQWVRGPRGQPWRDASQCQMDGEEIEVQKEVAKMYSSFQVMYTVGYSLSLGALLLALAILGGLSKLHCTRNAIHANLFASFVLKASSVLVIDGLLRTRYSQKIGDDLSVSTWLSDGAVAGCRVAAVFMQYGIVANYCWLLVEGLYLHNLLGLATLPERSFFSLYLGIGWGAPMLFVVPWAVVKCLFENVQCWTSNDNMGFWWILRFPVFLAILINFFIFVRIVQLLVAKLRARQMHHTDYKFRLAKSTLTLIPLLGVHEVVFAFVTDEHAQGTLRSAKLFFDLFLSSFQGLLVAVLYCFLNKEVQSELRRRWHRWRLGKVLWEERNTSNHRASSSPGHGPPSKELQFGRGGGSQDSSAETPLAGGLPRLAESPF

## Cc1cc(C)c(C)c(Cn2ccc3c(/C=N/NC(=O)c4ccc(O)c(C#N)c4)cccc32)c1C
[1]
  Metabolism: 34 pmol/min/mg
[2]
  pKi: 7.85
[3]
  Tmax: 30 min
[4]
  bioavailability: 15%
[5]
  pIC50: 9.37
[6]
  pIC50: 8.64
[7]
  Kb: 0.38 nM
[8]
  half-life: 66.6 min
[9]
  Tmax: 30 min
